One assay relates to Sindbis virus. The assay can be described thus: Antiviral activity against sindbis virus in vero cells. Format: functional, organism-based.
A further assay concerns Human respirovirus 3. The assay is described as follows: Antiviral activity against parainfluenza3 virus in vero cells. It is filed as functional, organism-based.
For the next assay, the system named is Vaccinia virus. The assay can be described thus: Antiviral activity against vaccinia virus in E6SM cells. It is filed as functional, organism-based. The note with it: Orthopoxvirus vaccinia.
Assay [1] has as its system Respiratory syncytial virus. The assay can be described thus: Antiviral activity against respiratory syncytial virus […] in HeLa cells. It is filed as functional, organism-based.
Assay [2] relates to MDBK441. The assay can be described thus: Selectivity index (CC50/EC50) for inhibition of VP32947-resistant BVDV in MDBK cells. Format: functional. In short, it runs like this:
(§1)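 SI = CC50/EC50. EC50 comes from a 5-day Giemsa-stained CPE assay in MDBK cells at MOI 0.5; CC50 from a 3-day MTS/PMS proliferation assay. Means of at least three experiments. Line 10 uses the NADL F224S mutant.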

Assay [3] relates to Vesicular stomatitis virus. The assay is described as follows: Antiviral activity against vesicular stomatitis virus in E6SM cells. It is filed as functional, organism-based.
The test system of assay [4] is MDBK441. The assay can be described thus: Inhibition of BVDV NADL RNA production in MDBK cells. Format: functional, cell-based. To be noted: Bos taurus. In short, it runs like this: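 Viral RNA came from supernatant, total cellular RNA by kit. One-step TaqMan RT-qPCR: UNG 50 °C 2 min; RT 60 °C 30 min; 95 °C 5 min; 40 cycles of 94 °C 20 s and 62 °C 1 min. Three replicate reactions per sample.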

Assay [5] has as its system Human betaherpesvirus 5. The assay is described as follows: Antiviral activity against HCMV Davis in human embryonic lung cells. Format: functional, organism-based.
The subject of assay [6] is Human betaherpesvirus 5. The assay is described as follows: Antiviral activity against HCMV AD169 in human embryonic lung cells. It is filed as functional, organism-based.
The test system of assay [7] is MDBK441. The assay is described as follows: Inhibition of BVDV NADL production in MDBK cells. It is filed as functional, cell-based. To be noted: Bos taurus. In short, it runs like this:
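Supernatants were titrated on MDBK cells seeded at 5 × 10^3/well (10–15% confluent). Cells were infected 24 h later with 10-fold serial dilutions and, after 4 days, ethanol-fixed and Giemsa-stained. CPE was read microscopically; titre by Reed–Muench, as CCID50/mL.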

In assay [8] the test system is Mammalian orthoreovirus 1. The assay can be described thus: Antiviral activity against Reovirus1 in vero cells. It is filed as functional, organism-based.
The next assay relates to Huh-5-2. The assay can be described thus: Cytotoxicity against human hepatoma Huh5-2 cells. It is filed as functional. In short, it runs like this:
(§2)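 Cells seeded the day before, then given serial compound dilutions and left to proliferate 3 days at 37 °C. MDBK: 10^4/well in MEM-FCS. Huh 5-2: 5 × 10^3/well in complete DMEM. Cell number read by MTS/PMS. CC50 is the concentration inhibiting cell growth by 50%.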

A further assay deals with Punta Toro virus. The assay is described as follows: Antiviral activity against Punta Toro virus in vero cells. It is filed as functional, organism-based.
A further assay relates to Human alphaherpesvirus 2. The assay is described as follows: Antiviral activity against HSV2 G in E6SM cells. It is filed as functional, organism-based.
In assay [9] the test system is Human immunodeficiency virus 2. The assay is described as follows: Antiviral activity against HIV2 ROD in MT4 cells. It is filed as functional, organism-based.
The subject of assay [10] is MDBK441. The assay can be described thus: Cytotoxicity against MDBK cells. The note with it: Bos taurus. Format: functional. In short, it runs like this: as §2
For a further assay, the system named is Human alphaherpesvirus 1. The assay can be described thus: Antiviral activity against HSV1 KOS in E6SM cells. It is filed as functional, organism-based.
The subject of another assay is Coxsackievirus B4. The assay can be described thus: Antiviral activity against coxsackie virus B4 in vero cells. Format: functional, organism-based.
Assay [11] has as its system Bovine viral diarrhea virus 1. The assay is described as follows: Antiviral activity against VP32947-resistant BVDV in MDBK cells. Format: functional, organism-based. To be noted: Bovine viral diarrhea virus isolates and strains. In short, it runs like this: (§3)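 MDBK cells seeded 20 × 10^3/well in MEM with 5% heat-inactivated FCS, confluent after 24 h; serial 3-fold compound dilutions added, then virus at MOI 0.5 (line 2: NADL F224S mutant). 5 days at 37 °C, then ethanol fixation and Giemsa staining. CPE scored microscopically 0–10 per well. EC50 by logarithmic interpolation; mean ± SD of at least three experiments.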

Assay [12] has as its system MDBK441. The assay is described as follows: Selectivity index (CC50/EC50) for inhibition of BVDV NADL in MDBK cells. Format: functional. In short, it runs like this:
as §1

Assay [13] has as its system Human immunodeficiency virus 1. The assay is described as follows: Antiviral activity against HIV1 3B in MT4 cells. It is filed as functional, organism-based.
Assay [14] has as its system Bovine viral diarrhea virus 1. The assay is described as follows: Antiviral activity against BVDV NADL in MDBK cells. It is filed as functional, organism-based. The note with it: Bovine viral diarrhea virus isolates and strains. In short, it runs like this:
as §3

Each structure is given as a SMILES string. ≈ marks a conversion by molar mass, not a printed value. Calls of active or inactive are those of the source. No cut-off for these calls is given here. Where only a bound is given, the exact number is not on record here.

As usually defined, the EC50 is the concentration that produces a half-maximal response. By CC50 is commonly meant the concentration giving 50% cytotoxicity. Read a low CC50 as greater toxicity to the cells. For the compound `Cn1c2cc(N3CCN(c4ccccn4)CC3)c(N)cc2c(=O)c2c(O)cc(O)cc21`, the result (with Sindbis virus; with Human respirovirus 3; in the assay on Vaccinia virus; in assay [1]; in assay [3]; in the assay on Human betaherpesvirus 5 [5]) was inactive. Besides, the outcome (in the assay with Human betaherpesvirus 5 [6]; in [8]; with Punta Toro virus; in the assay on Human alphaherpesvirus 2; in assay [9]; with Human alphaherpesvirus 1) was inactive. The result (in the assay on Coxsackievirus B4; in [13]) was inactive. The Selectivity index is over 45 in the assay with MDBK441 [2] and over 200 in the assay with MDBK441 [12]. For the same compound, the 50% effective concentration (EC50) in the assay with MDBK441 [4] came to 2.3 µg/mL (≈ 5.51 µM); in the assay with MDBK441 [7], 2.01 µg/mL (≈ 4.81 µM); in assay [11], 2.24 µg/mL (≈ 5.37 µM). The CC50 in the assay on Huh-5-2 is 21 µg/mL (≈ 50.3 µM); with MDBK441 [10], over 100 µg/mL.

Take `COc1cc(OC)c2c(=O)c3cc([N+](=O)[O-])c(N4CCN(c5ccccn5)CC4)cc3n(C)c2c1`: the outcome (in the assay with Sindbis virus; in the assay on Human respirovirus 3; in the assay with Vaccinia virus; in assay [1]; in [3]; in the assay with Human betaherpesvirus 5 [5]) was inactive. Further, the outcome (in the assay on Human betaherpesvirus 5 [6]; in assay [8]; in the assay with Punta Toro virus; in the assay on Human alphaherpesvirus 2; in assay [9]; in the assay with Human alphaherpesvirus 1) was inactive. Besides, the result (in the assay with Coxsackievirus B4; in assay [13]) was inactive. The compound further came in with an EC50 in assay [14] of 18 µg/mL (≈ 37.9 µM). The same compound yielded a CC50 with MDBK441 [10] of over 100 µg/mL. In the assay with MDBK441 [12], the Selectivity index is listed as over 6.

In the case of `COc1cc(OC)c2c(=O)c3cc(N)c(N4CCN(c5ccccn5)CC4)cc3n(C)c2c1`, the result (in the assay on Sindbis virus; in the assay on Human respirovirus 3; with Vaccinia virus; in [1]; in assay [3]; in the assay on Human betaherpesvirus 5 [5]) was inactive. Moreover, the outcome (with Human betaherpesvirus 5 [6]; in assay [8]; in the assay with Punta Toro virus; in the assay with Human alphaherpesvirus 2; in [9]; in the assay on Human alphaherpesvirus 1) was inactive. The outcome (in the assay with Coxsackievirus B4; in assay [13]) was inactive. In assay [14], this compound had an EC50 of over 100 µg/mL. In addition, the CC50 with MDBK441 [10] is over 100 µg/mL. The Selectivity index in the assay with MDBK441 [12] turned out to be 1.

For the compound `C[C@@]1(O)[C@H](O)[C@@H](CO)O[C@H]1n1cnc2c(N)ncnc21`, the Selectivity index in the assay on MDBK441 [2] is over 38; in the assay with MDBK441 [12], over 63. The EC50 in [14] is 0.22 µg/mL (≈ 0.782 µM); in assay [11] it was 0.37 µg/mL (≈ 1.32 µM). The compound also yielded a CC50 in the assay on MDBK441 [10] of over 14 µg/mL.

On to `CCCN(CCC)CCSc1n[nH]c2c3ccccc3nc-2n1`, for which the Selectivity index in the assay on MDBK441 [2] is 1; with MDBK441 [12] it was over 111. The EC50 in assay [14] is 0.009 µg/mL (≈ 0.0273 µM); in [11], over 1 µg/mL. This compound displayed a CC50 in the assay with MDBK441 [10] of over 1 µg/mL.

Consider `COc1cc(OC)c2c(=O)c3cc([N+](=O)[O-])c(Cl)cc3n(C)c2c1`, for which the result (in the assay with Sindbis virus; with Human respirovirus 3; in the assay with Vaccinia virus; in assay [1]; in assay [3]; in the assay with Human betaherpesvirus 5 [5]) was inactive. For the same compound, the outcome (with Human betaherpesvirus 5 [6]; in assay [8]; with Punta Toro virus; in the assay with Human alphaherpesvirus 2; in assay [9]; in the assay on Human alphaherpesvirus 1) was inactive. For the same compound, the result (with Coxsackievirus B4; in assay [13]) was inactive. Also, the concentration for a half-maximal effect (EC50) in assay [14] was over 100 µg/mL. For the same compound, in the assay on MDBK441 [10], the CC50 was over 100 µg/mL. In the assay on MDBK441 [12], this compound had a Selectivity index of 1.

As to `COc1cc(OC)c2c(=O)c3cc(N)c(Cl)cc3n(C)c2c1`, the result (with Sindbis virus; in the assay with Human respirovirus 3; in the assay with Vaccinia virus; in [1]; in assay [3]; in the assay with Human betaherpesvirus 5 [5]) was inactive. For the same compound, the result (in the assay with Human betaherpesvirus 5 [6]; in [8]; with Punta Toro virus; with Human alphaherpesvirus 2; in [9]; with Human alphaherpesvirus 1) was inactive. Besides, the result (in the assay on Coxsackievirus B4; in [13]) was inactive. This compound displayed a half-maximal effective concentration (EC50) in assay [14] of over 100 µg/mL. The compound also showed a CC50 with MDBK441 [10] of over 100 µg/mL. For the same compound, the Selectivity index in the assay on MDBK441 [12] is 1.
